# Results reported in the EternaBench riboswitch data.
# System: MS2 coat protein
# Experiment: apparent Kd, MS2 coat protein; higher = weaker binding; RNA-MaP array; FMN 200 µM where present
# Outline: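 On Illumina sequencing-chip clusters, designs were transcribed by stalled E. coli RNA polymerase and titrated with SNAP-549-labelled MS2 coat protein (0.7 or 1.5 nM, doubling to 3 µM), without and then with constant ligand, in 100 mM Tris-HCl pH 7.5, 80 mM KCl, 4 mM MgCl2, BSA, DTT, yeast tRNA and Tween-20. Apparent Kd is the median of filtered per-cluster curve fits to green signal normalised to red-channel RNA signal and control-cluster median Fmax.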
# [1] = designed as: OFF switch for flavin mononucleotide, no ligand
# [2] = ligand present: flavin mononucleotide, designed as: OFF switch for flavin mononucleotide
# [3] = designed as: ON switch for flavin mononucleotide, no ligand
# [4] = ligand present: flavin mononucleotide, designed as: ON switch for flavin mononucleotide
Sequence,apparent Kd [1] [nM],apparent Kd [2] [nM],apparent Kd [3] [nM],apparent Kd [4] [nM]
AGAAACUACGAGAAGGACAAAAACGGUGCCGCAAACAUGAGGAUCACCCAUGUAGGAUAUCGUAGUUUCAGGAUCGUGAGAUCA,14.2,84.7,–,–
AGCCAACAUGAGGAUCACCCAUGUGUACGUUAUGUAGGAUAUCUGAUGCGCGCGUGCGCAAGAGAAGGACGAGACG,–,–,33.4,21.2
GCCCUCGCUGAGGAUAUUAUCUGGCUCGAUUGAUAAGAAGGCAGUACAUGAGGAUCACCCAUGUGGUUCGUUCG,69.5,265,–,–
GUGCAUUACGAGAAGGCGUACUGGUGAAUAUAAAACGACAAAGGUACAUGAGGAUCACCCAUGUACGAGGAUAUCGAUUUGGCU,11,39.7,–,–
UUUGGGUCAGGAUAUUGUUAGUUUAGUUGUUUGUAUUAGUUCGAGAAGGGACAUGAGGAUCACCCAUGUGGUAA,94.9,69.9,–,–
GCUAUCGAUGUAGGAUAUGAUAUAGAAACUAUGUCAGAAGGACAUGAGGAUCACCCAUGUCAAUGGAUGGAGAGAAGAGAUGGC,26.7,52.5,–,–
AAAAAACAUGAGGAUCACCCAUGUGAAAAUAUGGGAGGAUAUACAAACACGAAAGUGAAAGUAGAAGGCCUAAAAA,–,–,97,25.6
CGAUGCAGAGGAUAUACAUGAGGAUCACCCAUGUACCUACUCGGGCGUCCUCUUAGAUGUAGAAGGCUGACACU,62.6,72,–,–
UACGAAUACCCUCGUCGGCUGAAUCCAGAAGGACCACAUGAGGAUCACCCAUGUCGAAGAUAAAGGUAGGAUAUGGAGUGCCUA,–,–,119,23.9
AAAAUACAUGAGGAUCACCCAUGUGAAAAUAUGGGAGGAUAUACCGAAAAAAAAAAAAAGGUAGAAGGCCCAAAAA,–,–,22.5,32.5
UAGAUGGGAGGAUAUACAUAGAUACAGAUUCGUGUAGUGCUACAUGAGGAUCACCCAUGUAGAAGGCCCGUCUU,16.2,71.9,–,–
GUGAAACAUGAGGAUCACCCAUGUGAGGAUAUGAUACUAUGUACUUCGGUACAUAGUAUCAGAAGGCACAGUGA,96.1,282,–,–
GUAGCAUACCGAGGAUAUUCACCGGAAACGGAAACAUGAGGAUCACCCAUGUGGCGAAAGCCUUGGGAGAAGGCGGAAUGCUAC,–,–,195,24.5
AAUAAACUCACAGGAUAUAGCAGCGGUCGCGUGAACUUACAGGCGACGAGGCUAGAAGGGUGACCACAUGAGGAUCACCCAUGU,–,–,817,219
AAGUCGGUAGAUAAUAAUGAUUACAUGAGGAUCACCCAUGUAUAGGAUAUCGUCAGGAAUACUGACGAGAAGGAUACAUCCGAC,17.6,30,–,–
UAUAUAUAGUAAGGAUAUGUAUAUAUUUUACAAACAGAAGGUACUGACAUGAGGAUCACCCAUGUUUUAGUGUGGGCAUGUAGA,57.8,60,–,–
GUGGUACAUGAGGAUCACCCAUGUCAGGAUAUCGCGUGGUUUUUUGCGGCCGCGCGCGCGAGAAGGGACGUCUU,36.3,43.3,–,–
CGGUGACGUGUAGGAUAUGGCGCUGGGUUUUGCCCAGAAGGACAUGAGGAUCACCCAUGUGGUAGAGGGCUGGCGGCCGCCCGU,17.1,21.6,–,–
UGUUCGUCAGGAUAUUCUACUUAUUACAUGAGGAUCACCCAUGUGUAUGUACAAGGGUGUGAAGAAGGGACUUUUU,719,260,–,–
CGGGCUGCCAGAGGAUAAUGGACAUGAGGAUCACCCAUGUGUCAGGAUAUGGGUUUCACAUGGACUCAGAAGGGACCAGCCCAA,–,–,101,24.9
GGGUACAUCGGAGGAUAUCAUGUAAAUACAUGAGGAUCACCCAUGUCGAUGGAGACAUCGGAGAUUGAGAAGGCCGAUGUACGG,–,–,160,9.04
GUGUAGAGAGGAUAUACAUGAGGAUCACCCAUGUGAAUAAGAUAGAAUAAGAUAAAGUGUAGAAGGUUUAGUGU,43,34.2,–,–
AGUGUCGGCACAGGAUAUGAGAUGCCGGCAGACAUGAGGAUCACCCAUGUAAGCGAACCAGGCAGUCAGAAGGGUGAUCGACGA,–,–,119,26.9
UUAUGUUUACAAGGAUAUCAAUUAUUUAUACUUCCUACAUGAGGAUCACCCAUGUUUUUAUAUUUUGAGAAGGUGUAAUGUCGG,–,–,38.5,35.4
ACAUGAGGAUCACCCAUGUUAUCCGGGACUUCAAUUGUAUCUAGAAGGCUGUCUGCUUGUUAGUCAGAGGAUAUAGAUUCAAAU,12.4,11.1,–,–
CUUUUGUGAGGAUAUCAGGUGUGCUAGCGUACUGGUACAUCUGAGAAGGCACAUGAGGAUCACCCAUGUUUCUU,32.9,75.5,–,–
CUGGUGUGAGGAUAUCUACGCCAUGUCUUUGACAUGGCGCAAGAGAAGGCACAUGAGGAUCACCCAUGUACUUC,21.7,74.4,–,–
GUGCCUUAUGAGAAGGCGAUCAUGAAACAUGAUCGAGGAUAUCAUGAAAACAUGAGGAUCACCCAUGUAUGGGUAUUAUGGUAC,–,–,107,27.8

Sequence,apparent Kd [1] [nM],apparent Kd [2] [nM],apparent Kd [3] [nM],apparent Kd [4] [nM]
CGGUGUAGAGGAUAUACGUGAAUUUUGUUAUAUGAUAAUUUACAUGAGGAUCACCCAUGUAGAAGGCUAUAGCG,17.9,18.1,–,–
UGUUACUAGUAAGGAUAUACUAGCGAUAAGCUAGUAGAAGGUACAGUCUUUUGUAUAACAUGUUUACAUGAGGAUCACCCAUGU,–,–,10.6,8.02
GCAGGUUUACGAGGAUAUGGGUGGUACGGACAUGAGGAUCACCCAUGUCUCCCAGAAGGCGUAGCCUAACAAAGAGAACAGGAG,–,–,111,19.2
GAACGUGACAUGAGGAUCACCCAUGUUGCCUUGGCCAGGUCGUAGGAUAUCCUGAUGAUUAAUUUGGAGAAGGGCGACUGGGAG,–,–,36.1,15.3
GACGGACAUGAGGAUCACCCAUGUAGGUUGGCCACAGGAUAUGCAAAACGGCCUGCCGCGGCAGAAGGGUGAGCCC,–,–,39.1,43.7
AACGUGUGAGGAUAUUAGUUGUACGUCAAUAGACGUAUAAGUGAGAAGGCACAUGAGGAUCACCCAUGUUCCUG,23.9,195,–,–
CAGCUACCCAGUAUGGGUAUUUGUACAGAAGGCCAGGUACAUGAGGAUCACCCAUGUAAAGAUAUGGAGGAUAUGUUAGUGUAU,–,–,22.1,6.86
CUAGAGGAUUAAGGAUAUGCAGAGAGAUCAUGCGCGUCGCGCACAUGAGGAUCACCCAUGUAAGAGCAGAAGGUAACUAUGAUC,18.3,16.6,–,–
AUGAUUAUAUUAUACAUGAGGAUCACCCAUGUUAUAAGUCAUGAGGAUAUGGUAUUGUAGUUUUUCCAGAAGGCAUUUAACUUA,–,–,7.91,5.47
AUCGGCAACACCAUGGUGGAUCCUGAGGAUAUGAAAAGCUACAUGAGGAUCACCCAUGUCCCGCGUCAGAAGGCAGGUUUGAUC,–,–,138,17
GAGAGCCGAGGAUAUACAUGAGGAUCACCCAUGUAAAAAAAAAAAAAAAAAAAAUCAUGUAGAAGGCGGCUUUC,122,89.8,–,–
AAGAAGUCAGGAUAUGCAUGGCGGGACUUGCGUCGUGGCGUGCAGAAGGGACAUGAGGAUCACCCAUGUGGAGA,124,249,–,–
UGAUAGGACAGAGGAUAUACGGCUAGGAGAUACUAGCCACUAUUCCUCACAUGAGGAUCACCCAUGUAGAAGGCUGUCCUAUCU,16.4,119,–,–
GGGAAGUGAGGAUAUGCUGCUCGUCACUUGCGUGAUGAGUAGCAGAAGGUACAUGAGGAUCACCCAUGUAAAGA,29.5,20.7,–,–
ACAUGAGGAUCACCCAUGUAAUAACAUCGGUUAUACGAAAGUGAGGAUAUCGAUCAGGCAUAUUACGAGAAGGCACAAUAGGGA,–,–,41.3,43.2
AAAAGACAUGAGGAUCACCCAUGUCUUCGGACAUGAGGAUAUGUACAGACUUCGGUCUGUACAGAAGGCAUGUAAA,–,–,42.9,17
UGUUGUAUUACAGGAUAUCUAUUAGUUUUGUUUAGAGAAGGGUAUUCACAUGAGGAUCACCCAUGUAUAUACGAGGAAGUUGUG,–,–,59,65.2
CUUUUGUGAGGAUAUCAGUAGUAAAAGAAUAAAAUUACUACUGAGAAGGCACAUGAGGAUCACCCAUGUUCCUC,42.5,239,–,–
AUGCUGUCAGGAUAUCGUUAAUUUAGUUGUUUGUAUUAGUUCGAGAAGGGACAUGAGGAUCACCCAUGUUUGUA,30.8,37.4,–,–
GCUGCAAAUGAGAAGGCGAUCAUGAAACAUGAUCGAGGAUAUCAUGUUUACAUGAGGAUCACCCAUGUAUGGGUAUAUUGCAGC,–,–,707,14.3
ACUAACGAAGGAUAUACUAACGAAACUAAUGCAUAGAUAAAACAUGAGGAUCACCCAUGUAGAAGGUCGAGACU,22.5,25.5,–,–
AAAAAGUCAGGAUAUGUCAAAAGUCACAAAAGUGACAAAAGACAGAAGGGACAUGAGGAUCACCCAUGUAAAAA,29,46.4,–,–
CUGAAGAGAGAAGGAUAUCACAGGAUGGAGAUCUCUGAAUAAACAUGAGGAUCACCCAUGUCCAGUGAGAAGGUCUCGGUUCCG,186,195,–,–
GGGACUCAAAGAGUACCAAUACGAACAUGAGGAUCACCCAUGUAGGAUAUGCUACUCAAAGAGUAGCAGAAGGACAUGUGCCUA,15.3,82.2,–,–
GUCAGCUCGUGAGGAUAUUCAACACUGCUUCGGCAGUGUAUUAAGAUCACAUGAGGAUCACCCAUGUAGAAGGCACGAGCUGAU,5.79,10.8,–,–
AGAAACUACGAGAAGGACAUAUGACCAAGACUAAACAUGAGGAUCACCCAUGUAGGAUAUCGUAGUUUCAGGAUCGUGAGAUCA,5.81,12.2,–,–
CUACCUUAUGAGAAGGCGGUCAUGAAACAUGAUCGAGGAUAUCAUGUAAACAUGAGGAUCACCCAUGUAUGGGUAUUAUGGUAC,–,–,170,33
